The source of these data is ChEMBL document CHEMBL4665669, “Novel tertiary sulfonamide derivatives containing benzimidazole moiety as potent anti-gastric cancer agents: Design, synthesis and SAR studies” (Eur J Med Chem, 2019).

The test system of assay [1] is MGC-803. Description: Anticancer activity against human MGC-803 cells assessed as inhibition of cell proliferation after 48 hrs by MTT assay. Particulars: MGC-803, 48 h. The class given is functional, cell-based. A digest of the protocol: (§1)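 MTT assay with 48 h compound exposure. MTT solution was then added and incubated 4 h at 37 °C, the supernatant discarded and formazan dissolved in DMSO, with absorbance read at 490 nm. IC50 values were calculated from three independent experiments, reported as mean SD.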
A general note: Tetrazolium assays rely on reduction of a dye to a coloured formazan, in cell work by metabolically active cells.

In assay [2] the test system is PC-3. Description: Anticancer activity against human PC-3 cells assessed as inhibition of cell proliferation after 48 hrs by MTT assay. Format: functional, cell-based. Particulars: PC-3, 48 h. The procedure, abridged: as §1
The test system of assay [3] is MCF7. Put plainly: Anticancer activity against human MCF7 cells assessed as inhibition of cell proliferation after 48 hrs by MTT assay. The class given is functional, cell-based. Particulars: MCF7, 48 h. The procedure, abridged:
as §1

Assay [4] concerns the target Carbonic anhydrase 9 (Homo sapiens, UniProt Q16790). Description: Inhibition of recombinant human CA9 preincubated for 15 mins by phenol red dye based stopped flow CO2 hydration assay.
A short description of assay [5]: Inhibition of HIF in human LN229 cells transfected with HRE-luc/LacZ by dual luciferase reporter gene assay. Format: cell-based. Particulars: LN-229. For orientation: A reporter such as luciferase makes a cellular process visible.
Assay [6] relates to HGC-27. Description: Anticancer activity against human HGC-27 cells assessed as inhibition of cell proliferation after 48 hrs by MTT assay. Particulars: HGC-27, 48 h. The class given is functional, cell-based. A digest of the protocol: as §1
The test system of assay [7] is SGC-7901. Description: Anticancer activity against human SGC-7901 cells assessed as inhibition of cell proliferation after 48 hrs by MTT assay. The class given is functional, cell-based. Particulars: SGC-7901, 48 h. The procedure, abridged: as §1
The test system of assay [8] is GES1. Put plainly: Cytotoxicity against human GES1 cells assessed as inhibition of cell proliferation after 48 hrs by MTT assay. The class given is cell-based. Particulars: GES1, 48 h. A digest of the protocol:
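Normal gastric epithelial GES-1 cells were exposed to compound for 48 h. MTT was then added for 4 h at 37 °C. Formazan was dissolved in DMSO after the supernatant was removed, and absorbance was read at 490 nm. IC50 was computed from three independent experiments, given as mean SD.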

Bounds are passed on as bounds.

Broadly, the IC50 is the point on the concentration scale where inhibition reaches its midpoint. Consider `COc1cc(N(Cc2nc3ccccc3[nH]2)C(=O)c2ccc(C(C)(C)C)cc2)cc(OC)c1OC`, for which the figures for the IC50 in assay [1], in assay [2] and in assay [3] were over 50 µM, 46 µM and 48.8 µM, respectively.
As to `COc1ccc(S(=O)(=O)N(Cc2nc3ccccc3[nH]2)c2cc(OC)c(OC)c(OC)c2)cc1OC`, the values for the IC50 in assay [1], in assay [2] and in assay [3] were 22.5 µM, 30.4 µM and 47.7 µM, respectively.
On the same counts, the results for `COc1ccc(CN(c2cc(OC)c(OC)c(OC)c2)S(=O)(=O)c2ccc(OC)c(OC)c2)cc1` are 8.31 µM, 20.1 µM and 22.7 µM.
For `COc1ccc(N(Cc2nc3ccccc3[nH]2)S(=O)(=O)c2ccc(C)cc2)cc1OC`, the IC50 in assay [1], in assay [2] and in assay [3] was over 50 µM each time.
Consider `COc1cc(N(Cc2nc3ccccc3[nH]2)C(=O)c2cccc(Cl)c2)cc(OC)c1OC`, for which the IC50 in assay [1] is over 50 µM; in assay [2], over 50 µM; in assay [3], 34.9 µM.
Take `Cc1ccc(N(Cc2nc3ccccc3[nH]2)S(=O)(=O)c2ccc(C)cc2)cc1`: the values for the half-maximal inhibitory concentration (IC50) in assay [1], in assay [2] and in assay [3] were 41.2 µM, 48.9 µM and over 50 µM, respectively.
On to `Cc1ccc(S(=O)(=O)N(Cc2nc3ccccc3[nH]2)c2ccc(F)cc2)cc1`, for which the IC50 in assay [1] was 34.6 µM; in assay [2], 45 µM; in assay [3] it was over 50 µM.
In the case of `COc1cc(N(Cc2csc3ccc(Cl)cc23)S(=O)(=O)c2ccc(C)cc2)cc(OC)c1OC`, the IC50 was 3.45 µM in assay [1], 15.2 µM in assay [2] and 8.95 µM in assay [3].
Consider `Cc1ccc(N(CC(C)F)S(=O)(=O)c2ccc([N+](=O)[O-])cc2)cc1` (configuration not stated), for which, in assay [4], the concentration for half-maximal inhibition (IC50) was determined as 0.0042 µM.
Take `COc1ccc(S(=O)(=O)N(Cc2ccc3c(c2)OC(C)(C)C=C3)c2ccccc2)cc1OC`: the IC50 in assay [5] came out at 0.59 µM.
`COc1ccc(C(=O)N(Cc2nc3ccccc3[nH]2)c2cc(OC)c(OC)c(OC)c2)cc1OC`: the values for the IC50 in assay [1], in assay [2] and in assay [3] were 22.4 µM, 34.9 µM and over 50 µM, respectively.
With `Cc1ccc(S(=O)(=O)N(Cc2nc3ccccc3[nH]2)c2ccc(Cl)cc2)cc1`, the IC50 in assay [1] came to 24.8 µM; in assay [2], 42.2 µM; in assay [3], 38.3 µM.
With `COc1cc(N(Cc2nc3ccccc3[nH]2)S(=O)(=O)c2ccc(F)cc2)cc(OC)c1OC`, the IC50 in assay [1] stood at 5.68 µM; in assay [2], 7.99 µM; in assay [3] it was 9.38 µM.
On the same counts, the results for `COc1cc(N(Cc2nc3ccccc3[nH]2)C(=O)c2ccc(Br)cc2)cc(OC)c1OC` are 14.6 µM, 19.9 µM and over 50 µM.
`O=c1[nH]cc(F)c(=O)[nH]1` [FLUOROURACIL]: the IC50 is 18.4 µM in assay [2]; 17.1 µM in assay [3]; 4.28 µM in assay [6]; 5.54 µM in assay [7]; 10.2 µM in assay [8].
For `Cc1ccc(S(=O)(=O)N(Cc2nc3ccccc3[nH]2)c2ccccc2)cc1`, the IC50 in assay [1] was 45.2 µM; in assay [2], over 50 µM; in assay [3], 49.7 µM.
Consider `COc1cc(N(Cc2ccc(Cl)cc2)S(=O)(=O)c2ccc(C)cc2)cc(OC)c1OC`, for which the IC50 in assay [1] was 1.72 µM; in assay [2], 14.6 µM; in assay [3] it was 18.6 µM.
For the molecule `COc1ccc(N(Cc2nc3ccccc3[nH]2)S(=O)(=O)c2ccc(C)cc2)cc1`, the IC50 in assay [1], in assay [2] and in assay [3] was over 50 µM in each case.
`COc1ccc(CN(c2cc(OC)c(OC)c(OC)c2)S(=O)(=O)c2ccc(C(C)(C)C)cc2)cc1`: the IC50 in assay [1] was 10.3 µM; in assay [2], 28.6 µM; in assay [3], 32.7 µM.
For `COc1cc(N(Cc2nc3ccccc3[nH]2)C(=O)c2ccccc2)cc(OC)c1OC`, the IC50 in assay [1], in assay [2] and in assay [3] was over 50 µM throughout.
Turning to `COc1cc(N(Cc2ccc(Br)cc2)S(=O)(=O)c2ccc(C)cc2)cc(OC)c1OC`, the IC50 in assay [1] is 1.61 µM; in assay [2], 4.68 µM; in assay [3], 10.9 µM.
For `COc1cc(N(Cc2nc3ccccc3[nH]2)C(=O)c2ccc(F)cc2)cc(OC)c1OC`, the IC50 stood at 23.6 µM in assay [1], 21.9 µM in assay [2] and 45.2 µM in assay [3].
Take `COc1cc(N(Cc2nc3ccccc3[nH]2)C(=O)c2ccc(C)cc2)cc(OC)c1OC`: the IC50 in assay [1] stood at 30.5 µM; in assay [2], 42 µM; in assay [3], 49.2 µM.
For `COc1ccc(CN(c2cc(OC)c(OC)c(OC)c2)S(=O)(=O)c2ccc(C)cc2)cc1` the same measures were 4.34 µM, 8.22 µM and 10.1 µM.
For the molecule `COc1cc(N(Cc2cccc(C)c2)S(=O)(=O)c2ccc(C)cc2)cc(OC)c1OC`, the half-maximal inhibitory concentration (IC50) in assay [1] worked out at 4.34 µM; in assay [2], 8.58 µM; in assay [3], 14.3 µM.
`COc1cc(N(Cc2nc3ccccc3[nH]2)S(=O)(=O)c2ccccc2)cc(OC)c1OC`: the values for the IC50 in assay [1], in assay [2] and in assay [3] were 12.4 µM, 25.5 µM and 27.3 µM, respectively.
With `COc1ccc(CN(c2cc(OC)c(OC)c(OC)c2)S(=O)(=O)c2ccccc2)cc1`, the IC50 in assay [1], in assay [2] and in assay [3] was over 50 µM in each case.
Consider `COc1cc(N(Cc2ccccc2)S(=O)(=O)c2ccc(C)cc2)cc(OC)c1OC`, for which the IC50 in assay [1] was 3.57 µM; in assay [2], 7.81 µM; in assay [3], 10.2 µM.
On the same counts, the results for `COc1cc(N(Cc2ccc(F)cc2)S(=O)(=O)c2ccc(C)cc2)cc(OC)c1OC` are 3.75 µM, 20.7 µM and 19.2 µM.
On to `COc1ccc(CN(c2cc(OC)c(OC)c(OC)c2)S(=O)(=O)c2c(C)cc(C)cc2C)cc1`, for which the values for the half-maximal inhibitory concentration (IC50) in assay [1], in assay [2] and in assay [3] were 6.44 µM, 14.8 µM and 18.7 µM, respectively.
As to `COc1cc(N(Cc2nc3ccccc3[nH]2)S(=O)(=O)c2ccccc2Cl)cc(OC)c1OC`, the IC50 is 19.1 µM in assay [1], 34.5 µM in assay [2] and 38.1 µM in assay [3].
As for `COc1cc(N(Cc2nc3ccccc3[nH]2)S(=O)(=O)c2ccc(C(C)(C)C)cc2)cc(OC)c1OC`, the IC50 in assay [1] was found to be 24.1 µM; in assay [2], 29.8 µM; in assay [3], 33.6 µM.
For `COc1cc(N(Cc2nc3ccccc3[nH]2)S(=O)(=O)c2ccc(Br)cc2)cc(OC)c1OC`, the IC50 was determined as 2.19 µM in assay [1], 6.89 µM in assay [2] and 7.74 µM in assay [3].
